Results from ChEMBL document CHEMBL1145542, “Discovery of a new class of potent, selective, and orally bioavailable CRTH2 (DP2) receptor antagonists for the treatment of allergic inflammatory diseases” (J Med Chem, 2008).

Key:
[1] = target: T1, Prostaglandin D2 receptor 2 (Homo sapiens, UniProt Q9Y5Y4); assay: Displacement of [3H]PGD2 from human CRTH2 receptor expressed in CHO cells; type: cell-based
T1 sequence (Q9Y5Y4 whole entry): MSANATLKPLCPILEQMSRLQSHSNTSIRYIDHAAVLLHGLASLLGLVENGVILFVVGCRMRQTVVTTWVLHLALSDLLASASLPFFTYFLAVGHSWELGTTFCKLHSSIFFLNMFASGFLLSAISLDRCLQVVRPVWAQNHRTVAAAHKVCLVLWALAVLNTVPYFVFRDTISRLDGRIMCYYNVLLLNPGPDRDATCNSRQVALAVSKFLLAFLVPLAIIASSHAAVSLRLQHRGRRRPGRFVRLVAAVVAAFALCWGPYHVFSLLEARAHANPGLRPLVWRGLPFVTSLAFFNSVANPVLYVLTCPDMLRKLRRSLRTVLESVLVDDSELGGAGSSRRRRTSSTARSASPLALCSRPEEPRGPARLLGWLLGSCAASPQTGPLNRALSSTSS
How it was run: (§1)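 Scintillation proximity competition assay: 2–5 µg human or mouse CRTH2 membranes (nitrogen-cavitation, differential centrifugation) with WGA-SPA beads and 1.5 nM [3H]PGD2 in 10 mM HEPES/KOH pH 7.4, 10 mM MnCl2, protease inhibitors, 1% Me2SO, 90 min shaking at room temperature. Nonspecific binding with 1 µM PGD2. Ki by Cheng–Prusoff, mean of ≥3 independent experiments.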

[2] = target: T2, Prostaglandin D2 receptor 2 (Mus musculus, UniProt Q9Z2J6); assay: Displacement of [3H]PGD2 from mouse CRTH2 receptor expressed in HEK293 cells; type: cell-based; how it was run: as §1
T2 sequence (Q9Z2J6 whole entry): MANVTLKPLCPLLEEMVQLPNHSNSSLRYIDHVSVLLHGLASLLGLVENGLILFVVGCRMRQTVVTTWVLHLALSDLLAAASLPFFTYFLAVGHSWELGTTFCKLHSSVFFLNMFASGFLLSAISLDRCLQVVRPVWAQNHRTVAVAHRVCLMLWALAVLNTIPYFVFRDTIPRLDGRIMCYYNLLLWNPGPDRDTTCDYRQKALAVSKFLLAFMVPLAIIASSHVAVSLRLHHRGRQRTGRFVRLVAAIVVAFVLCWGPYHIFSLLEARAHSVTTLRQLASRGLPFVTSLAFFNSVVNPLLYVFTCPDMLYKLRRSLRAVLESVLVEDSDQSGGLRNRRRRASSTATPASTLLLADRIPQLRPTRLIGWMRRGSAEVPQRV

[3] = Intrinsic clearance per mg of protein in human liver microsomes at 3 uM; type: ADME, Microsome
How it was run: (§2)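 Rat or human liver microsomes (0.5 mg/mL final) in 0.1 M phosphate pH 7.4 with 3 µM compound (1% DMSO), preincubated at 37 °C, started with 1 mM NADPH. Quenched with cold acetonitrile at 0, 15, 30, 45 min; LC/MS-MS of compound disappearance gives intrinsic clearance.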

[4] = Intrinsic clearance per mg of protein in rat liver microsomes at 3 uM; type: ADME, Microsome; how it was run: as §2
[5] = Apparent permeability across human Caco-2 cell membrane at 10 uM; type: ADME, cell-based
How it was run: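 Caco-2 monolayers grown 21 days on Transwell filters; TEER above 800 ohm·cm² required. 10 µM test compound in HBSS added apically (A to B) or basolaterally (B to A), 2 h at 37 °C. Both compartments sampled, analysed by LC/MS-MS.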

[6] = Lipophilicity, log D of the compound; type: physicochemical; details: octanol/water
[7] = AUC (0 to last t) in rat at 1 mg/kg, iv; type: ADME, organism-based; design: time 0 - last, dose 1 mg/kg, route intravenous; details: plasma
How it was run: (§3)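 Male Sprague–Dawley or Janvier rats, three per route, dosed by oral gavage or iv bolus. Serial blood drawn through an indwelling carotid catheter up to 24 h post dose. Plasma pooled by time point, analysed by LC-MS/MS; non-compartmental analysis.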

[8] = AUC (0 to last t) in rat at 5 mg/kg, po; type: ADME, organism-based; design: time 0 - last, dose 5 mg/kg, route oral; details: plasma; how it was run: as §3
[9] = AUC (0 to last t) in Beagle dog at 1 mg/kg, iv; type: ADME, organism-based, Canis lupus familiaris; design: time 0 - last, dose 1 mg/kg, route intravenous; details: plasma
How it was run: (§4)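 Three male beagle dogs, crossover design; 1 mg/kg given as a solution, iv bolus and oral gavage. Serial blood sampled up to 48 h post dose. Individual plasma samples analysed by LC-MS/MS; PK parameters derived by non-compartmental analysis.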

[10] = AUC (0 to last t) in Beagle dog at 1 mg/kg, po; type: ADME, organism-based, Canis lupus familiaris; design: time 0 - last, dose 1 mg/kg, route oral; details: plasma; how it was run: as §4
[11] = Oral bioavailability in rat at 5 mg/kg; type: ADME, organism-based; details: in vivo; how it was run: as §3
[12] = Oral bioavailability in Beagle dog at 1 mg/kg; type: ADME, organism-based, Canis lupus familiaris; details: in vivo; how it was run: as §4
[13] = Cmax in rat at 1 mg/kg, iv; type: ADME, organism-based; design: dose 1 mg/kg, route intravenous; details: in vivo; how it was run: as §3
[14] = Cmax in rat at 5 mg/kg, po; type: ADME, organism-based; design: dose 5 mg/kg, route oral; details: in vivo; how it was run: as §3
[15] = Cmax in Beagle dog at 1 mg/kg, iv; type: ADME, organism-based, Canis lupus familiaris; design: dose 1 mg/kg, route intravenous; details: in vivo; how it was run: as §4
[16] = Tmax in rat at 1 mg/kg, iv; type: ADME, organism-based; design: dose 1 mg/kg, route intravenous; details: in vivo; how it was run: as §3
[17] = Tmax in rat at 5 mg/kg, po; type: ADME, organism-based; design: dose 5 mg/kg, route oral; details: in vivo; how it was run: as §3
[18] = Tmax in Beagle dog at 1 mg/kg, iv; type: ADME, organism-based, Canis lupus familiaris; design: dose 1 mg/kg, route intravenous; details: in vivo; how it was run: as §4
[19] = Half life in rat at 1 mg/kg, iv; type: ADME, organism-based; design: dose 1 mg/kg, route intravenous; details: in vivo; how it was run: as §3
[20] = Half life in rat at 5 mg/kg, po; type: ADME, organism-based; design: dose 5 mg/kg, route oral; details: in vivo; how it was run: as §3
[21] = Half life in Beagle dog at 1 mg/kg, iv; type: ADME, organism-based, Canis lupus familiaris; design: dose 1 mg/kg, route intravenous; details: in vivo; how it was run: as §4
[22] = Clearance in rat at 1 mg/kg, iv; type: ADME, organism-based; design: dose 1 mg/kg, route intravenous; details: in vivo; how it was run: as §3
[23] = Clearance in Beagle dog at 1 mg/kg, iv; type: ADME, organism-based, Canis lupus familiaris; design: dose 1 mg/kg, route intravenous; details: in vivo; how it was run: as §4
[24] = Volume of distribution at steady state in rat at 1 mg/kg, iv; type: ADME, organism-based; design: dose 1 mg/kg, route intravenous; details: in vivo, read-out: Vdss; how it was run: as §3
[25] = Volume of distribution at steady state in Beagle dog at 1 mg/kg, iv; type: ADME, organism-based, Canis lupus familiaris; design: dose 1 mg/kg, route intravenous; details: in vivo, read-out: Vdss; how it was run: as §4
[26] = target: T3, Prostaglandin D2 receptor (Homo sapiens, UniProt Q13258); assay: Inhibition of prostaglandin D2 receptor
T3 sequence (Q13258 whole entry): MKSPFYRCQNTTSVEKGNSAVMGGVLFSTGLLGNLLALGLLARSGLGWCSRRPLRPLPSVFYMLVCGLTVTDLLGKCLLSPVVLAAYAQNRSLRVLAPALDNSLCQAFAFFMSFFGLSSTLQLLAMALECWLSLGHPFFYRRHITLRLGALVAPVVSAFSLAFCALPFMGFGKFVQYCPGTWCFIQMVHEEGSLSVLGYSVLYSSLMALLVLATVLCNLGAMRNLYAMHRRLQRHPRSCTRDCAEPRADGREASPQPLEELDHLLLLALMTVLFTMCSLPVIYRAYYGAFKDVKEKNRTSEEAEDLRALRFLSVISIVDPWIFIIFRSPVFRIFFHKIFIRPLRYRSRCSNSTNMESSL

[27] = target: Prostaglandin E2 receptor EP2 subtype (Homo sapiens, UniProt P43116); assay: Inhibition of prostanoid EP2 receptor
Chain of Prostaglandin E2 receptor EP2 subtype (P43116 whole entry): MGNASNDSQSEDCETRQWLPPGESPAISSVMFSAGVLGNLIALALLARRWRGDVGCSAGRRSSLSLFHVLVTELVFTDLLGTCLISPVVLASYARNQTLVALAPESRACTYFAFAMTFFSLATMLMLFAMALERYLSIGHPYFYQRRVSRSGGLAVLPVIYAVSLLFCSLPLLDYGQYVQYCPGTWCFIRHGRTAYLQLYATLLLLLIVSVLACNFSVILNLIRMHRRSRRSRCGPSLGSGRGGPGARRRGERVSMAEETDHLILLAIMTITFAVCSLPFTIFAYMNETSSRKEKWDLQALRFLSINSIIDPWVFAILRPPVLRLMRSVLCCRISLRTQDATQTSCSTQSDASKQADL

[28] = Inhibition of prostanoid EP3 receptor
[29] = Inhibition of prostanoid EP4 receptor
[30] = Inhibition of prostanoid FP receptor
[31] = Cmax in Beagle dog at 1 mg/kg, po; details: in vivo
[32] = Tmax in Beagle dog at 1 mg/kg, po; details: in vivo
[33] = Half life in Beagle dog at 1 mg/kg, po; details: in vivo
[34] = target: T1, Prostaglandin D2 receptor 2; assay: Antagonist activity at human CRTH2 receptor expressed in CHO cell membrane by [35S]GTP-gamma-S binding assay; type: functional, cell membranes
How it was run: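 [35S]GTPγS binding at 30 °C on 10 µg human CRTH2 membranes in 20 mM HEPES/KOH pH 7.4, 10 mM MgCl2, 10 µg/mL saponin, 3 µM GDP, 150 mM NaCl, 2% Me2SO. PGD2 preincubation 10 min (antagonist mode: 80 nM PGD2), then 0.15 nM [35S]GTPγS for 30 min. Nonspecific binding with 10 µM GTPγS; stopped by centrifugation, scintillation counting.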

Cytochrome P450 1A2 = target: T4, Cytochrome P450 1A2 (Homo sapiens, UniProt P05177); assay: Inhibition of human recombinant CYP1A2; type: ADME
T4 sequence (P05177 whole entry): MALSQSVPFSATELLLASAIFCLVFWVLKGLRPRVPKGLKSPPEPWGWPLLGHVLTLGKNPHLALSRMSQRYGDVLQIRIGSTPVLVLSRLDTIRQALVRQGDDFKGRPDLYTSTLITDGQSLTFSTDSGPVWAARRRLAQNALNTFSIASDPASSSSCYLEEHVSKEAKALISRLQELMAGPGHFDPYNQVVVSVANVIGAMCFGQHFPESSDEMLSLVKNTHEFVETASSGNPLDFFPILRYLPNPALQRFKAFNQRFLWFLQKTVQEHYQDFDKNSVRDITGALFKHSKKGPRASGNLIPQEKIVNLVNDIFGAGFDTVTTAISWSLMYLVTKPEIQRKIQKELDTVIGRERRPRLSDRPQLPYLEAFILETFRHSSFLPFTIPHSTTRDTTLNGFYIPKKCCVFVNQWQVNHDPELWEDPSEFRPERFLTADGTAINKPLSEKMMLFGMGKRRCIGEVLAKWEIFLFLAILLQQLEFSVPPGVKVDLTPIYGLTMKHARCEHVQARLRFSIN
How it was run: (§5)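 Human recombinant CYP1A2, 2C9, 2C19, 2D6 and 3A4, each turning an isoform-specific fluorogenic substrate into a fluorescent product; test compound up to 10 µM final in 1% DMSO; fluorescence read-out.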

Cytochrome P450 2C19 = Cytochrome P450 2C19 (Homo sapiens, UniProt P33261); assay: Inhibition of human recombinant CYP2C19; type: ADME; how it was run: as §5
Chain of Cytochrome P450 2C19 (P33261 whole entry): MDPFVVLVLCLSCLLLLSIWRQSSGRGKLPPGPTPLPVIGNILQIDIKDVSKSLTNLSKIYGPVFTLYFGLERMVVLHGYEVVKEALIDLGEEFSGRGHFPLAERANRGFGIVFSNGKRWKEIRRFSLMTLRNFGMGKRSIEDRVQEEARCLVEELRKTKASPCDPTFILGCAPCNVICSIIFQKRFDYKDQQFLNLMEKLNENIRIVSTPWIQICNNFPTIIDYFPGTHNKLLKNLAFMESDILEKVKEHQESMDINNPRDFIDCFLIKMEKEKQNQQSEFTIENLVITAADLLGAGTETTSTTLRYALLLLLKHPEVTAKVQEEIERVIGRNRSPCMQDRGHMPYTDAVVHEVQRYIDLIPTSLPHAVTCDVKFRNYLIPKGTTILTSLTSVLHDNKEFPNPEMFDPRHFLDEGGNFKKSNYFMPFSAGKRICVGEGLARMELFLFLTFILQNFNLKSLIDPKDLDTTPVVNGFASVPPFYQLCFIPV

Cytochrome P450 2C9 = Cytochrome P450 2C9 (Homo sapiens, UniProt P11712); assay: Inhibition of human recombinant CYP2C9; type: ADME; how it was run: as §5
Chain of Cytochrome P450 2C9 (P11712 whole entry): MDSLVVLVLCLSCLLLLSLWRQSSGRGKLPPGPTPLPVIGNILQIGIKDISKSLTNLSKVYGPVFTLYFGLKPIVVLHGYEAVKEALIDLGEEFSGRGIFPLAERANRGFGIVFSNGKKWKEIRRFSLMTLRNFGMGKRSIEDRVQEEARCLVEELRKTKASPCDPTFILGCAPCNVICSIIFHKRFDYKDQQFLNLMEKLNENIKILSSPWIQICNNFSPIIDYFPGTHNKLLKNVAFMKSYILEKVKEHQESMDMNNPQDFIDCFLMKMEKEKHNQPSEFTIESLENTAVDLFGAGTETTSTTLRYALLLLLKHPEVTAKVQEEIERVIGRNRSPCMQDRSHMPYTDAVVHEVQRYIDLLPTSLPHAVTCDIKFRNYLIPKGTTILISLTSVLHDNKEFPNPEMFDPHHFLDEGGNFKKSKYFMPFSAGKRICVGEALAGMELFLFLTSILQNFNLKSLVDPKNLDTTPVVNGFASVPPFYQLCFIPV

Cytochrome P450 2D6 = Cytochrome P450 2D6 (Homo sapiens, UniProt P10635); assay: Inhibition of human recombinant CYP2D6; type: ADME; how it was run: as §5
Chain of Cytochrome P450 2D6 (P10635 whole entry): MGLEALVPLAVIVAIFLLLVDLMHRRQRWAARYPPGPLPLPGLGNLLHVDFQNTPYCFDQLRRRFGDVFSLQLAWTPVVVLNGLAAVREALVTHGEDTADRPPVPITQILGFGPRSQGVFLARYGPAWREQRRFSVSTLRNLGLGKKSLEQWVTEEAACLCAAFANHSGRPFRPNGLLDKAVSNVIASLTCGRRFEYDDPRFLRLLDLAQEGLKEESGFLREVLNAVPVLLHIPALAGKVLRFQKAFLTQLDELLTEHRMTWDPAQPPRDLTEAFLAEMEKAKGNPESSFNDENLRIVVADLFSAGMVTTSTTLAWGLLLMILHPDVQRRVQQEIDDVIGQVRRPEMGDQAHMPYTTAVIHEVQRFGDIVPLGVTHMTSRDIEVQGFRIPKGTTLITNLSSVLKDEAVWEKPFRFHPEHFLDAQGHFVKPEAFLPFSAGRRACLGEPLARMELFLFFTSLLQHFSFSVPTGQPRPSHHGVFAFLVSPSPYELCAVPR

Cytochrome P450 3A4 = Cytochrome P450 3A4 (Homo sapiens, UniProt P08684); assay: Inhibition of human recombinant CYP3A4; type: ADME; how it was run: as §5
Chain of Cytochrome P450 3A4 (P08684 whole entry): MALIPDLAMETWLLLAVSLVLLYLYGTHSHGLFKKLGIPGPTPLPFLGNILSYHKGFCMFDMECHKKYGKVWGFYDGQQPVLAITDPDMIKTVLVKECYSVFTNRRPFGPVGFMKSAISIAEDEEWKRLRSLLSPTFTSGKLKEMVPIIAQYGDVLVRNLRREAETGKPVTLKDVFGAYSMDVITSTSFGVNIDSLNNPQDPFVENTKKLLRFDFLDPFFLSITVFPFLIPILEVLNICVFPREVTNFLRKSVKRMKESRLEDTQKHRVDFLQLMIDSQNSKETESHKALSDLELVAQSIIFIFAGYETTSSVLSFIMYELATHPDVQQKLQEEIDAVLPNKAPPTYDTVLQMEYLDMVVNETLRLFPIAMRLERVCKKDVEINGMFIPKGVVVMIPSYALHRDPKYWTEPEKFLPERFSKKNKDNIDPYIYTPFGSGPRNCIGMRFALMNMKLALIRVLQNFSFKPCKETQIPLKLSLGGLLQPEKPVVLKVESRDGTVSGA

Ki [1] | Ki [2] | microsomal CLint at 3 µM [3] | microsomal CLint at 3 µM [4] | Papp at 10 µM [5] | logD [6] | AUC(0-t) [7] | AUC(0-t) [8] | bioavailability [11] | Cmax [13] | Cmax [14] | Tmax [16] | Tmax [17] | half-life [19] | half-life [20] | clearance [22] | Vd [24] | SMILES | further results
23 nM | 22 nM | 15 µL/min/mg | 23 µL/min/mg | 2.4 ×10⁻⁶ cm/s | -1 | 1250 ng·h/mL | 2480 ng·h/mL | 40% | 1990 ng/mL | 297 ng/mL | 0 h | 0.5 h | 1 h | 4.2 h | 13.3 mL/min/kg | 0.9 L/kg | O=C(O)CN1C(=O)[C@@]2(CC(=O)N(Cc3ccccc3F)C2=O)c2cc(Cl)ccc21 | AUC(0-t) [9]: 2020 ng·h/mL; AUC(0-t) [10]: 2350 ng·h/mL; bioavailability [12]: 120%; Cmax [15]: 2570 ng/mL; Tmax [18]: 0 h; half-life [21]: 7 h; clearance [23]: 8.33 mL/min/kg; Vd [25]: 2 L/kg; IC50 [26]: > 30000 nM; IC50 [27]: > 30000 nM; IC50 [28]: > 30000 nM; IC50 [29]: > 30000 nM; IC50 [30]: > 30000 nM; Cmax [31]: 503 ng/mL; Tmax [32]: 2 h; half-life [33]: 3 h
196 nM | 150 nM | – | 9 µL/min/mg | 3 ×10⁻⁶ cm/s | – | – | – | – | – | – | – | – | – | – | – | – | O=C(O)CN1C(=O)C2(CC(=O)N(Cc3ccccc3)C2=O)c2cc(Cl)ccc21 (centres undefined) | IC50 [34]: 418 nM; IC50 (Cytochrome P450 1A2): > 10000 nM; IC50 (Cytochrome P450 2C19): > 10000 nM; IC50 (Cytochrome P450 2C9): > 10000 nM; IC50 (Cytochrome P450 2D6): > 10000 nM; IC50 (Cytochrome P450 3A4): > 10000 nM
13 nM | 88 nM | 3 µL/min/mg | – | 1.8 ×10⁻⁶ cm/s | -0.4 | 1390 ng·h/mL | 319 ng·h/mL | 5% | 5060 ng/mL | 55 ng/mL | 0 h | 1.5 h | 0.9 h | 8 h | 11.7 mL/min/kg | 0.3 L/kg | O=C(O)CN1C(=O)C2(CC(=O)N(Cc3cc(Cl)ccc3F)C2)c2cc(Cl)ccc21 (single isomer, unassigned; form 1) | –
